Screens (PubChem)
This excerpt belongs to a sample that is enriched for hits.
HUVEC inhibit – inhibitors of HUVEC proliferation, primary screen, cell-based, 384-well; CellTiter-Glo luminescence, 72 h; hits give low values; viability, % at 10 µM (by protocol); 86,000 compounds, 1.1% hits; AID 648, 2007;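 active means viability at or below 30%; inactive means viability above 30%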;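 further: 100% = median luminescence of DMSO-only cell control wells on each plate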
Fibroblast inh – antiproliferative effect on LL 47 fibroblasts – human, LL 47 cells, CellTiter-Glo luminescence, primary screen | AID 719, 2007 | 85,000 compounds, 1.1% hits | LL 47 human lung fibroblast viability, ATP luminescence; hits give low values | viability, % at 10 µM;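 active means viability at or below 50% in the single dose screen; inactive means viability above 50%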;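 further: compound exposure lasted 72 h before the ATP readout; 100% = median luminescence of untreated cell-only wells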
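Test system: LL 47 human lung fibroblasts / Incubation: 72 h compound exposure at 37 °C after overnight plating / Technique: luminescent ATP detection, CellTiter-Glo / Compound dosing: 0.1% DMSO in all compound wells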
bCat KO growth – primary screen for growth suppressors in beta-catenin knockout HCT116 cells (colon tumor, human); AID 818, 2007; 140,000 compounds, 1.5% hits; HCT116 beta-catenin knockout viability, CellTiter-Glo, 60 h; hits give low values; viability, % at 10 µM;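 active means viability at or under a set limit, the compound median less 4 SD, cut at about 6% in these data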;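 further: 0% = Hyamine 1622 control at 20 µM and 100% = untreated cell control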
PTEN del growth – growth suppression of PTEN-null HCT116, primary screen, cell-based, CellTiter-Glo; HCT116 PTEN-null viability, 60 h; hits give low values; viability, % at 10 µM; 140,000 compounds, 1.2% hits; AID 827, 2007;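 active means viability at or below a set limit, 4 SD under the median of all tested compounds, cut at about 3.7% in these data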;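 further: PTEN knockout HCT116 line with beta catenin targeted HCT116 as companion control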
H69AR growth 86K – proliferation blockers of H69AR lung cancer cells, primary screen, cell-based, human, 86K library. viability, % at 10 µM. AID 598, 2007. 85,000 compounds, 6% hits. H69AR lung tumor viability, ATP luminescence, 72 h; hits give low values;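 active means viability at or below 40%; inactive means viability above 40%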;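 further: multidrug resistant small cell line overexpressing MRP-1 efflux transporter; 100% = mean luminescence of untreated control wells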
The depositor's hits bear a star.

How did CCCCOc1ccc(Br)cc1CSC(=N)N do in these assays?
bCat KO growth: 11.0; PTEN del growth: 11.9

What do the screens show for `O=C(Nc1nc2ccc(S(=O)(=O)N3CCCCC3)cc2s1)C1CCCO1` (stereo not drawn)?
HUVEC inhibit: 77.7; Fibroblast inh: 98.0; bCat KO growth: 55.5; PTEN del growth: 52.6; H69AR growth 86K: 100.2

What do the screens show for `N#CC1=C(N)C(C#N)(C#N)[C@H](c2cccnc2)[C@H]2CN(C(=O)OCc3ccccc3)CC=C12`?
bCat KO growth: 60.8; PTEN del growth: 73.2

What do the screens show for `COc1ccc(-n2cnc3cc(NS(=O)(=O)c4ccccc4)ccc32)cc1`?
HUVEC inhibit: 76.4; Fibroblast inh: 92.3; bCat KO growth: 80.2; PTEN del growth: 70.9; H69AR growth 86K: 68.7

What do the screens show for `N#CC(c1ccccc1)c1ccc2c(C(F)(F)F)cc(C(F)(F)F)nc2n1` (stereo not drawn)?
HUVEC inhibit: 62.8; Fibroblast inh: 39.2*; bCat KO growth: 14.0; PTEN del growth: 8.4; H69AR growth 86K: 24.2*

What do the screens show for `CCN1CCc2c(C#N)c(N3CCOCC3)nc(NCc3ccccc3)c2C1`?
HUVEC inhibit: 84.7; Fibroblast inh: 94.2; bCat KO growth: 81.6; PTEN del growth: 63.1; H69AR growth 86K: 73.6

How did Cc1cccc(NC(=O)CSc2nc3ccccc3o2)c1 do in these assays?
bCat KO growth: 90.7; PTEN del growth: 100.2

What do the screens show for `O=C(NCCc1cccc(F)c1)/C(=C/c1cccnc1)NC(=O)c1ccccc1`?
bCat KO growth: 84.6; PTEN del growth: 81.9

Results for COc1ccc(CCn2c(SCC(=O)Nc3cc(C)on3)nc3ccsc3c2=O)cc1OC ?
HUVEC inhibit: 100.1; Fibroblast inh: 78.9; bCat KO growth: 70.6; PTEN del growth: 71.4; H69AR growth 86K: 68.6

What do the screens show for `COc1cc(NS(=O)(=O)c2ccc(C)cc2C)cc(OC)c1OC`?
HUVEC inhibit: 86.7; Fibroblast inh: 93.6; bCat KO growth: 41.5; PTEN del growth: 48.2; H69AR growth 86K: 24.5*

What do the screens show for `CCCNC(=O)c1c(NC(=O)C2COc3ccccc3O2)sc2c1CCCC2` (stereo not drawn)?
HUVEC inhibit: 39.9; Fibroblast inh: 12.6*; bCat KO growth: 37.6; PTEN del growth: 20.9; H69AR growth 86K: 29.1*

Results for Cc1cc(C)cc(OCC(=O)Nc2ccccc2C(=O)NCc2ccco2)c1 ?
HUVEC inhibit: 80.2; Fibroblast inh: 100.9; bCat KO growth: 94.2; PTEN del growth: 92.0; H69AR growth 86K: 74.7

Results for COc1ccc(/C=N/n2c(SC)nnc2-c2ccccc2)cc1C ?
HUVEC inhibit: 86.9; Fibroblast inh: 88.1; bCat KO growth: 80.0; PTEN del growth: 68.5; H69AR growth 86K: 26.2*

What do the screens show for `Cc1onc(-c2ccccc2)c1C(=O)NNC(=S)NC(=O)/C=C/c1cccs1`?
bCat KO growth: 32.2; PTEN del growth: 27.2

Results for CCOC(=O)c1cccc(NC(=O)c2cccnc2)c1 ?
HUVEC inhibit: 101.6; bCat KO growth: 106.4; PTEN del growth: 102.9; H69AR growth 86K: 31.0*

How did COC(=O)Cc1cc(=O)[nH]c(/N=C(/NC(=O)c2ccccc2)Nc2ccccc2C)n1 do in these assays?
HUVEC inhibit: 67.8; Fibroblast inh: 94.7; H69AR growth 86K: 82.3

Results for COc1ccc(CC(=O)OCC(=O)NC(=O)NC2CCCCC2)cc1 ?
HUVEC inhibit: 97.6; Fibroblast inh: 94.4; bCat KO growth: 81.5; PTEN del growth: 93.3; H69AR growth 86K: 102.4

What do the screens show for `O=C(CN(c1cccc(C(F)(F)F)c1)S(=O)(=O)c1ccc(Cl)c([N+](=O)[O-])c1)NCc1ccccc1`?
bCat KO growth: 39.7; PTEN del growth: 46.7

What do the screens show for `COc1ccc(/C=N/N2CCN(c3ccccc3OC)CC2)cc1OC`?
bCat KO growth: 103.2; PTEN del growth: 99.7

How did Cc1cc(C)c(C)c(C(=O)CSc2nnc(-c3ccc4[nH]c(C)c(C)c4c3)o2)c1C do in these assays?
HUVEC inhibit: 35.8; Fibroblast inh: 43.8*; bCat KO growth: 23.1; PTEN del growth: 18.1; H69AR growth 86K: 8.7*

How did CCCCCCn1c(C)nc2c(c1=O)c1nc3ccccc3nc1n2/N=C/c1ccco1 do in these assays?
HUVEC inhibit: 17.8*; Fibroblast inh: 98.6; bCat KO growth: 73.8; PTEN del growth: 71.1; H69AR growth 86K: 3.8*

What do the screens show for `C/C(=N\NC(=O)c1ccn(C)n1)c1cccc(NC(=O)c2ccncc2)c1`?
bCat KO growth: 92.0; PTEN del growth: 94.8

How did O=S(=O)(Nc1nc2ccccc2nc1Nc1ccc(N2CCOCC2)cc1)c1cc(Cl)ccc1Cl do in these assays?
bCat KO growth: 55.4; PTEN del growth: 44.9

How did O=C(N/N=C/c1cccc(C(F)(F)F)c1)C1CCN(c2ncc(C(F)(F)F)cc2Cl)CC1 do in these assays?
bCat KO growth: 4.0*; PTEN del growth: 2.1*

How did Cc1cccc(NC(=O)c2sc3nc4c(c(-c5cccs5)c3c2N)CN(C)CC4)c1 do in these assays?
HUVEC inhibit: 14.9*; Fibroblast inh: 81.2; bCat KO growth: 51.7; PTEN del growth: 32.0; H69AR growth 86K: 56.8

What do the screens show for `CCN(c1ccccc1)S(=O)(=O)c1ccc(Oc2ccc(-n3ccnc3)cc2)nc1`?
HUVEC inhibit: 74.7; Fibroblast inh: 48.7*; bCat KO growth: 55.2; PTEN del growth: 52.2; H69AR growth 86K: 63.6

Results for Cc1c(CN(C)C)c2c(n1Cc1ccccc1)C(=O)c1ccccc1-2 ?
HUVEC inhibit: 62.0; Fibroblast inh: 75.1; bCat KO growth: 48.1; PTEN del growth: 37.5; H69AR growth 86K: 38.2*

How did CN(C)S(=O)(=O)c1cccc(N=C2NN=C(c3ccccc3)CS2)c1 do in these assays?
bCat KO growth: 5.2*; PTEN del growth: 3.8*

How did c1ccc(-c2nc(N3CCNCC3)nc3ccccc23)cc1 do in these assays?
HUVEC inhibit: 63.5; Fibroblast inh: 87.5; bCat KO growth: 57.2; PTEN del growth: 40.3; H69AR growth 86K: 4.4*

What do the screens show for `O=C(NCC1OCCc2ccccc21)c1ccc(NC(=O)c2ccc(Cl)cc2Cl)cc1` (stereo not drawn)?
bCat KO growth: 4.9*; PTEN del growth: 1.9*

What do the screens show for `CCN=c1sc(C(=O)NCCc2ccccc2)cc(=O)n1CC`?
HUVEC inhibit: 58.8; Fibroblast inh: 86.6; bCat KO growth: 49.0; PTEN del growth: 55.9; H69AR growth 86K: 9.9*

Results for COCC(=O)Nc1nc2ccccc2s1 ?
HUVEC inhibit: 109.5; Fibroblast inh: 98.7; bCat KO growth: 95.6; PTEN del growth: 113.6; H69AR growth 86K: 93.6
